Laboratory results published in article PMC7153518 (ACS chemical neuroscience, 2020).
Entries after “also recorded” stand apart in the source; their conditions may differ. Like-named read-outs stand apart in the source and are kept apart here.

Tests used:
[1] = Metabolic stability in mouse liver microsomes; assay type: in vitro ADME; settings: male, CD-1, mouse
TRPM8 [2] = settings: read-out: EC50 previously reported; CHO cells / mouse TRPM8; cited from earlier work
human TRPM8 (hTRPM8) = human TRPM8 (hTRPM8) (Homo sapiens, UniProt Q7Z2W7); assay type: cell-based
human TRPA1 = human TRPA1 (Homo sapiens, UniProt O75762); test: FLIPR Ca2+ flux assay; assay type: cell-based; settings: for hTRPA1% activation: normalized to Emax of AITC (300 μM); for hTRPA1% inhibition: vs EC80 of AITC (10 μM)
human TRPV1 = human TRPV1 (Homo sapiens, UniProt Q8NER1); test: FLIPR Ca2+ flux assay; assay type: cell-based; settings: for hTRPV1% activation: normalized to Emax of capsaicin (3 μM); for hTRPV1% inhibition: vs EC80 of capsaicin (0.1 μM)
human TRPM8 = human TRPM8 (Homo sapiens, UniProt Q7Z2W7); settings: cited from earlier work
TRPA1 = settings: read-out: TRPA1 IC50; vs the effect of 80 μM AITC; cited from earlier work
TRPM8 [3] = settings: read-out: IC50 (whole-cell patch clamp); cited from earlier work
[4] = test system: icilin-induced WDS in mice; test: Wet dog shakes; assay type: in vivo
[5] = test system: Oxaliplatin (OXP)-induced cold allodynia in C57 mice; test: Oxaliplatin-induced cold allodynia, acetone test; assay type: in vivo
How it was run: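 Male C57 mice received oxaliplatin (6 mg/kg) on days 1, 3 and 5, with saline and 5% mannitol given i.p., and were tested on day 7. Test compound (DMSO stock diluted in saline, 0.1–1 μg) was injected once into the right hind paw plantar surface. After about 30 min habituation on mesh, acetone-drop cold responses were followed over time. Mean ± SEM, n = 6; one-way ANOVA, Dunnett's.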

[6] = after single administration of 0.1 and 1 μg

Chain of human TRPA1 (O75762 whole entry): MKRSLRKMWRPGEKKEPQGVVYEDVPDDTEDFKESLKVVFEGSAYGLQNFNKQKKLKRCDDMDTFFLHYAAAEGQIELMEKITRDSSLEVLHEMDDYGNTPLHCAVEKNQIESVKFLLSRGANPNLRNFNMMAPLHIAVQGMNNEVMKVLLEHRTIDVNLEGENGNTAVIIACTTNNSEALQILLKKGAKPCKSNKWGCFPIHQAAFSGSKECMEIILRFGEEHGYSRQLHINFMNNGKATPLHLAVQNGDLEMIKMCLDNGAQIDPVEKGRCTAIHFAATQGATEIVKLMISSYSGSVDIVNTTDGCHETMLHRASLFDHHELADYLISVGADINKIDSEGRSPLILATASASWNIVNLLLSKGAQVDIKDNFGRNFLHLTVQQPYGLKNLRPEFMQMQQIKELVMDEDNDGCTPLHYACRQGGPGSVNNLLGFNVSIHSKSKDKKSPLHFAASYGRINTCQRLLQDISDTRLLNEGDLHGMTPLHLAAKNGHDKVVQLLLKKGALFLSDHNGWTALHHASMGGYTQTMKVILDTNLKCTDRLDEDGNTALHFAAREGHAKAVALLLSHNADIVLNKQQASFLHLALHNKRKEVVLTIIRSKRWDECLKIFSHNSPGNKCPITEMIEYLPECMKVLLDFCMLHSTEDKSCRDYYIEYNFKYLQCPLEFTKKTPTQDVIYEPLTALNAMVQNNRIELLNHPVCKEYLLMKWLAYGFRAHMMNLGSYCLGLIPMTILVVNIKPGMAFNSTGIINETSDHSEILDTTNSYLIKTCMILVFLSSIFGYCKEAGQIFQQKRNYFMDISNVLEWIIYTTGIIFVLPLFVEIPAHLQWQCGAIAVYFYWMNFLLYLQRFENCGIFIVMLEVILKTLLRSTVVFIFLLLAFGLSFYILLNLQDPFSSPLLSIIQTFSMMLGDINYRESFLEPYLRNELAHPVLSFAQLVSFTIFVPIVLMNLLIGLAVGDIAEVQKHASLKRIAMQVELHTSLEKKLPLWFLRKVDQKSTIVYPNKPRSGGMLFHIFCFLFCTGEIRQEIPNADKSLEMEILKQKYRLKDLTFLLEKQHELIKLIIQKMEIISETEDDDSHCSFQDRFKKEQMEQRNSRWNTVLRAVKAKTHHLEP
Chain of human TRPV1 (Q8NER1 whole entry): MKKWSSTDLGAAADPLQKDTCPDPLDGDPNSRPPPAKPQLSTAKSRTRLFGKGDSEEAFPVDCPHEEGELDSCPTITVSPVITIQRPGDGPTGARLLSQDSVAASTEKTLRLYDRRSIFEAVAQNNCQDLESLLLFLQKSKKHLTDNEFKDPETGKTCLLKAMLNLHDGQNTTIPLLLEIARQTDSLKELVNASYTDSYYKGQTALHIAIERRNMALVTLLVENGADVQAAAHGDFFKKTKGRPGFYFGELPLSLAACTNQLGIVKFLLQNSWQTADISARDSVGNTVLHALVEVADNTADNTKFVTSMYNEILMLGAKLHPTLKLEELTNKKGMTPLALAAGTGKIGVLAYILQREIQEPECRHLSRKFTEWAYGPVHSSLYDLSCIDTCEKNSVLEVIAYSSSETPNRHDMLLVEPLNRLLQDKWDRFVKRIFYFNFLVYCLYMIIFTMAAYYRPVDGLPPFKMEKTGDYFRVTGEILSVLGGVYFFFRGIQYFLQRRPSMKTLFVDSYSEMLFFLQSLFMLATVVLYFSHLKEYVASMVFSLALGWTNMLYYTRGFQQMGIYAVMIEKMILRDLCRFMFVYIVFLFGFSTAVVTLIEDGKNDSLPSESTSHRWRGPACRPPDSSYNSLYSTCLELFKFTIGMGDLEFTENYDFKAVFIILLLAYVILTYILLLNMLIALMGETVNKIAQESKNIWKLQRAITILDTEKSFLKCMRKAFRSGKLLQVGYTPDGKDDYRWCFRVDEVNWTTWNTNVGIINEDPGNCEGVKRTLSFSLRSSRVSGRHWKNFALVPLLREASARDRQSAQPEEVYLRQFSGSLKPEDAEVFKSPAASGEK
Chain of human TRPM8 (hTRPM8) (Q7Z2W7 whole entry): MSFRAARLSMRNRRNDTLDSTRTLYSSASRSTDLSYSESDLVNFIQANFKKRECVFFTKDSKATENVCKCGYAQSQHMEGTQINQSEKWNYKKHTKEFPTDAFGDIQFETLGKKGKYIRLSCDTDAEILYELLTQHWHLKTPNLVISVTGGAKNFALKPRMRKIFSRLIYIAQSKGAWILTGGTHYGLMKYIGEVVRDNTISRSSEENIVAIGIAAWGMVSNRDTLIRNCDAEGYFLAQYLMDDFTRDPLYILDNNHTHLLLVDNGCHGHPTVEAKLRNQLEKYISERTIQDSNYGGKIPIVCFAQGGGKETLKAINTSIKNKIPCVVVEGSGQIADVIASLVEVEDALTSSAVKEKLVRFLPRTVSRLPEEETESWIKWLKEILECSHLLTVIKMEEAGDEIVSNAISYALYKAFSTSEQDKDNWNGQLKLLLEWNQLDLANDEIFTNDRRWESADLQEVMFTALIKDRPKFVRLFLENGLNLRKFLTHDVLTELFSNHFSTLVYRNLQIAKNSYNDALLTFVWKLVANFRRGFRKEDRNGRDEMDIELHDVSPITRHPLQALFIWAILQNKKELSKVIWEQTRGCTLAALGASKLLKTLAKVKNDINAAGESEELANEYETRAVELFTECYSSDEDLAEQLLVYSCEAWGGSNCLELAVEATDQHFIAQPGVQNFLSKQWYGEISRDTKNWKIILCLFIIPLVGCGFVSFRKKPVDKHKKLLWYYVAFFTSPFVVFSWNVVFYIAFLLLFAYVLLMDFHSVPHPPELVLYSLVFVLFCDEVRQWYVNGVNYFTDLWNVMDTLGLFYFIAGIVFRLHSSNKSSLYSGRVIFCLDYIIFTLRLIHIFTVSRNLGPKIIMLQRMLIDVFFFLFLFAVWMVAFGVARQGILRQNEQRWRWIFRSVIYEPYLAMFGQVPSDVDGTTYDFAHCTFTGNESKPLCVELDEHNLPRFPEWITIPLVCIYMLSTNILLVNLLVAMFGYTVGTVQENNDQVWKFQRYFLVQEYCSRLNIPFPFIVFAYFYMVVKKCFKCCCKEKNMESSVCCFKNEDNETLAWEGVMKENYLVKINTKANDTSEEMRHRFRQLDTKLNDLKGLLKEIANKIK
Chain of human TRPM8 (Q7Z2W7 whole entry): as above

**Q.** With `C[C@]12CC[C@H]3[C@@H](CCC4=CC(=O)CC[C@@]43C)[C@@H]1CC[C@@H]2O` [testosterone, reference compound] as the compound, how does the microsomal CLint ([1]; microsomes) read?
**A.** 372 µL/min/mg

**Q.** Which EC50 (TRPM8 [2]) does the source give for `O=C1NC(c2cccc([N+](=O)[O-])c2)=CCN1c1ccccc1O` [icilin, 3-(2-hydroxyphenyl)-6-(3-nitrophenyl)-3,4-dihydropyrimidin-2(1H)-one] here?
**A.** 120 to 200 nM

**Q.** What does the source list for `O=C(N[C@H]1CC[C@@H]2CCCC[C@@H]2C1)c1ccc(-c2ccccc2)cc1` (racemic) [Compound 12, N-((2SR,9RS,10SR)-Decahydronaphthalen-2-yl)-[1,1′-biphenyl]-4-carboxamide]?
**A.** higher potency than the diastereomeric mixture (10) (human TRPM8 (hTRPM8); ratio of IC50 values): 4 fold; hTRPA1% activation (human TRPA1; concn tested 3 nM): −2.3 ± 1.0%; hTRPA1% inhibition (human TRPA1; concn tested 3 nM): −0.3 ± 3%; hTRPA1% activation (human TRPA1; concn tested 30 nM): −2.1 ± 0.5%; hTRPA1% inhibition (human TRPA1; concn tested 30 nM): 5 ± 9%; hTRPV1% activation (human TRPV1; concn tested 3 nM): 2 ± 1%; hTRPV1% inhibition (human TRPV1; concn tested 3 nM): −12 ± 3%; hTRPV1% activation (human TRPV1; concn tested 30 nM): 3 ± 1%; hTRPV1% inhibition (human TRPV1; concn tested 30 nM): 1.0 ± 2%

**Q.** What does the source list for `O=C(NC1CCC2CCCCC2C1)c1ccc(-c2ccccc2)cc1` (centres unmarked) [Compound 10, N-(Decahydronaphthalen-2-yl)-[1,1′-biphenyl]-4-carboxamide]?
**A.** enhancement of TRPM8 potency relative to 8 (human TRPM8 (hTRPM8); ratio of IC50 values): 3500 fold; higher potency than cycloheptyl 5 and cyclooctyl 7 (human TRPM8 (hTRPM8); ratio of IC50 values): 10 fold; hTRPA1% activation (human TRPA1; concn tested 10 nM): 0.2 ± 0.4%; hTRPA1% activation (human TRPA1; concn tested 100 nM): −1.1 ± 0.2%; inhibition at 0.1 µM (human TRPV1; HEK293, read-out: hTRPV1% inhibition): 2 ± 3%; hTRPV1% activation (human TRPV1; concn tested 10 nM): 2.4 ± 0.8%; hTRPV1% activation (human TRPV1; concn tested 100 nM): 2.3 ± 0.9%

**Q.** Which results are given for `O=C(NC12CC3CC(CC(C3)C1)C2)c1ccc(-c2ccccc2)cc1` [Compound 15, N-(Adamantan-1-yl)-[1,1′-biphenyl]-4-carboxamide]?
**A.** hTRPA1% activation (human TRPA1; concn tested 30 nM): −2.6 ± 0.5%; hTRPA1% activation (human TRPA1; concn tested 300 nM): −1.5 ± 0.4%; hTRPV1% activation (human TRPV1; concn tested 30 nM): 1.0 ± 0.2%; hTRPV1% activation (human TRPV1; concn tested 300 nM): 1 ± 2%

**Q.** With `O=C(NC1CCCc2ccccc21)c1ccc(-c2ccccc2)cc1` (centres unmarked) [Compound 9, N-(1,2,3,4-Tetrahydronaphthalen-1-yl)-[1,1′-biphenyl]-4-carbox-amide] as the compound, how does the “loss of potency vs 8” value (human TRPM8 (hTRPM8); ratio of IC50 values) read?
**A.** 3 fold

**Q.** For `O=C(NC1CCCCCCC1)c1ccc(-c2ccccc2)cc1` [Compound 7, N-Cyclooctyl-[1,1′-biphenyl]-4-carboxamide], which “improvement of hTRPM8 potency relative to 2” value (human TRPM8 (hTRPM8); ratio of IC50 values) is on record?
**A.** 8–9 fold

**Q.** And the hTRPA1% activation (human TRPA1; concn tested 100 nM)?
**A.** −1.0 ± 0.1%

**Q.** What about the hTRPA1% activation (human TRPA1; concn tested 1 μM) of the same compound?
**A.** −1.5 ± 0.9%

**Q.** And the hTRPV1% activation (human TRPV1; concn tested 100 nM)?
**A.** −1.9 ± 0.7%

**Q.** What about the hTRPV1% activation (human TRPV1; concn tested 1 μM) of the same compound?
**A.** −3.2 ± 0.6%

**Q.** With `O=C(NC1CCCCCC1)c1ccc(-c2ccccc2)cc1` [Compound 5, N-Cycloheptyl-[1,1′-biphenyl]-4-Carboxamide] as the compound, how does the “improvement of hTRPM8 potency relative to 2” value (human TRPM8 (hTRPM8); ratio of IC50 values) read?
**A.** 8–9 fold

**Q.** And the hTRPA1% activation (human TRPA1; concn tested 100 nM)?
**A.** 0.1 ± 0.7%

**Q.** And the hTRPA1% activation (human TRPA1; concn tested 1 μM)?
**A.** 0.8 ± 0.5%

**Q.** What about the hTRPV1% activation (human TRPV1; concn tested 100 nM) of the same compound?
**A.** 0.0 ± 1.0%

**Q.** And the hTRPV1% activation (human TRPV1; concn tested 1 μM)?
**A.** 0.6 ± 1.5%

**Q.** With `O=C(O)c1ccc(S(=O)(=O)N(Cc2ccc(OC(F)(F)F)cc2)c2ncc(C(F)(F)F)cc2Cl)cc1` [RQ-00203078] as the compound, how does the IC50 (human TRPM8; read-out: reported potency at hTRPM8) read?
**A.** < 10 nM

**Q.** For `O=C(NC1CCc2ccccc2C1)c1ccc(-c2ccccc2)cc1` (centres unmarked) [Compound 11, N-(1,2,3,4-Tetrahydronaphthalen-2-yl)-[1,1′-biphenyl]-4-carbox-amide], which “decrease of hTRPM8 potency (vs 10)” value (human TRPM8 (hTRPM8); ratio of IC50 values) is on record?
**A.** 9 fold

**Q.** And the hTRPA1% activation (human TRPA1; concn tested 100 nM)?
**A.** −0.1 ± 0.5%

**Q.** And the hTRPA1% inhibition (human TRPA1; concn tested 100 nM)?
**A.** 3 ± 6%

**Q.** And the hTRPA1% activation (human TRPA1; concn tested 1 μM)?
**A.** −0.8 ± 0.6%

**Q.** And the hTRPA1% inhibition (human TRPA1; concn tested 1 μM)?
**A.** 4 ± 1%

**Q.** What about the hTRPV1% activation (human TRPV1; concn tested 100 nM) of the same compound?
**A.** −1.8 ± 0.9%

**Q.** And the hTRPV1% inhibition (human TRPV1; concn tested 100 nM)?
**A.** −3.1 ± 0.6%

**Q.** And the hTRPV1% activation (human TRPV1; concn tested 1 μM)?
**A.** −0.7 ± 1.5%

**Q.** What about the hTRPV1% inhibition (human TRPV1; concn tested 1 μM) of the same compound?
**A.** 13 ± 3%

**Q.** For `O=C(NC1CCC2(CCCCC2)CC1)c1ccc(-c2ccccc2)cc1` [Compound 13, N-(Spiro[5.5]undecan-3-yl)-[1,1′-biphenyl]-4-carboxamide], which hTRPA1% activation (human TRPA1; concn tested 100 nM) is on record?
**A.** 0.2 ± 0.5%

**Q.** And the hTRPA1% activation (human TRPA1; concn tested 1 μM)?
**A.** −0.2 ± 1.1%

**Q.** And the hTRPV1% activation (human TRPV1; concn tested 100 nM)?
**A.** −1.0 ± 0.4%

**Q.** And the hTRPV1% activation (human TRPV1; concn tested 1 μM)?
**A.** 0.7 ± 0.2%

**Q.** What does the source list for `Cl.Cl.Cl.Cl.Cl.Cl.N.N.N.N.N.N.N.N.N.N.N.N.N.N.[O-2].[O-2].[Ru+3].[Ru+3].[Ru+4]` [ruthenium red, reference compound]?
**A.** IC50 (human TRPA1; read-out: TRPA1 IC50, vs AITC (10 μM)-activated [Ca2+]i release): 162 ± 33 nM; IC50 (TRPA1): 29 ± 6 nM

**Q.** For `COc1cc(CN(CCN)C(=O)OC(C)c2ccccc2)ccc1OCc1ccccc1` (centres unmarked) [PBMC], which IC50 (TRPM8 [3]) is on record?
**A.** 0.4 to 0.6 nM

**Q.** For `CC1CCC(C(C)C)C(NC(=O)c2ccc(-c3ccccc3)cc2)C1` (centres unmarked) [Compound 2, N-(2-Isopropyl-5-methylcyclohexyl)-[1,1′-biphenyl]-4-carboxamide], which “increase of hTRPM8 activity relative to 1” value (human TRPM8 (hTRPM8); ratio of IC50 values) is on record?
**A.** 30 fold

**Q.** What does the source list for `O=C(NC1CCC2(CCCC2)CC1)c1ccc(-c2ccccc2)cc1` [Compound 14, N-(Spiro[4.5]decan-8-yl)-[1,1′-biphenyl]-4-carboxamide]?
**A.** effect on menthol-evoked TRPM8-mediated Ca2+ entry (human TRPM8 (hTRPM8); 3 nM compound vs maximal (100 μM) menthol): significantly (P < 0.01) reduce; effect on icilin-induced Ca2+ influx at higher concentrations (human TRPM8 (hTRPM8); icilin 500 nM): nearly abolishes; hTRPA1% activation (human TRPA1; concn tested 3 nM): −0.8 ± 0.4%; hTRPA1% activation (human TRPA1; concn tested 30 nM): 0.1 ± 1.2%; hTRPV1% activation (human TRPV1; concn tested 3 nM): 1 ± 1%; hTRPV1% activation (human TRPV1; concn tested 30 nM): 1 ± 2%; microsomal CLint at 1 μM ([1]; liver microsomes): 45.5 µL/min/mg; inhibition of WDS at the highest dose ([4]; 50 mg/kg s.c., compared with gabapentin 25 mg/kg s.c.): efficacy comparable to that observed with a standard analgesic dose of gabapentin; effect on icilin-triggered wet dog shakes ([4]; 1, 30 and 50 mg/kg s.c. 30 min before icilin 10 mg/kg i.p., WDS counted over 30 min, n = 6): dose-dependently blocks; also recorded: marked, dose-dependent antinociceptive behavior; effect on OXP effects at 60 min ([5]; 60 min after administration): significantly suppresses OXP effects; time at which attenuated cold allodynia is evident [5, 6]: 15 min; time of maximum inhibition of cold allodynia [5, 6]: 30 min

**Q.** Which IC50 (human TRPM8; read-out: human TRPM8 IC50, WS-12-mediated activation) does the source give for `C[C@H](c1ccc(F)cc1)N(Cc1cccc(C(=O)O)c1)C(=O)c1cnc2ccccc2c1` [PF-05105679] here?
**A.** 181 ± 7.21 nM

**Q.** What about the IC50 (human TRPM8; read-out: human TRPM8 IC50, voltage-mediated activation) of the same compound?
**A.** 103 ± 29.4 nM
